One may read the MIC as the smallest concentration in the dilution series that meets the test's criterion for growth inhibition. Low values mean greater potency, high ones weaker potency.

Structures are written as SMILES. Converted amounts (≈) assume the structure as drawn.

The nature of series [1]: Partition coefficient was evaluated using method of Morgiuchi et al. Format: physicochemical. As to conditions: octanol/water; read-out: mLog P.
Series [2] is described as follows: Minimum inhibitory concentration against MAC NJ211 using Middlebrook 7H9 with glycerol and OADC enrichment. Format: functional. As to conditions: Mycobacterium avium. An outline of the steps: (§1)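 Run in-house in Middlebrook 7H9 broth with glycerol and OADC enrichment, pH 6.6, against Mtb H37Ra or M. avium; the M. avium strains came from the National Jewish Center, Denver. Ethambutol served as a reference drug. The read-out is the MIC.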

Series [3] is described as follows: Minimum inhibitory concentration against Mtb H37Ra using Middlebrook 7H9 with glycerol and OADC enrichment. Format: functional. As to conditions: Mycobacterium tuberculosis. An outline of the steps:
as §1

A short description of series [4]: Minimum inhibitory concentration against Mtb H37Rv using Middlebrook 7H9 with glycerol and OADC enrichment. Format: functional. As to conditions: Mycobacterium tuberculosis.

With `O=C(OCc1ccc([N+](=O)[O-])cc1)c1cnccn1`, in series [1], the logP was determined as 0.99. The MIC is over 128 µg/mL in series [2], 128 µg/mL (≈ 494 µM) in series [3] and 6.25 µg/mL (≈ 24.1 µM) in series [4].

`O=C(O)c1cnc2ccccc2n1`: the MIC in series [2] and in series [3] was over 128 µg/mL throughout.

For the molecule `O=C(OCc1ccccc1[N+](=O)[O-])c1cnc2ccccc2n1`, in series [1], the logP amounted to 2.27. In addition, the MIC is over 128 µg/mL in series [2], over 128 µg/mL in series [3] and over 6.25 µg/mL in series [4].

With `CCCCCCCCOC(=O)c1cnc2ccccc2n1`, the logP in series [1] turned out to be 2.61. Moreover, the results for the MIC in series [2], in series [3] and in series [4] were 128 µg/mL (≈ 447 µM), 128 µg/mL (≈ 447 µM) and over 6.25 µg/mL, respectively.

As for `O=C(OCc1ccc([N+](=O)[O-])cc1)c1ccccn1`, the logP in series [1] stood at 2.29. Also, the MIC in series [2] was over 128 µg/mL; in series [3], 128 µg/mL (≈ 496 µM); in series [4] it was over 6.25 µg/mL.

Regarding `O=C(OCc1ccccc1[N+](=O)[O-])c1cnccn1`, the logP in series [1] stood at 0.99. The MIC in series [2] was over 128 µg/mL; in series [3] it was 64 µg/mL (≈ 247 µM); in series [4] it was over 6.25 µg/mL.

On to `CCCCCCC(C)OC(=O)c1cnc2ccccc2n1` (configuration not stated), for which the logP in series [1] turned out to be 2.7. Moreover, the figures for the MIC in series [2], in series [3] and in series [4] were 128 µg/mL (≈ 447 µM), 64 µg/mL (≈ 223 µM) and over 6.25 µg/mL, respectively.

`O=C(OCc1ccc(C(F)(F)F)cc1)c1cnccn1`: in series [1], the logP is 1.87. For the same molecule, the MIC in series [2] is over 128 µg/mL; in series [3], 128 µg/mL (≈ 454 µM); in series [4], over 6.25 µg/mL.

Consider `CC(=O)Oc1ccc(COC(=O)c2cnc3ccccc3n2)cc1`, for which, in series [1], the logP amounted to 2.15. The values for the MIC in series [2], in series [3] and in series [4] were 16 µg/mL (≈ 49.6 µM), 0.5 µg/mL (≈ 1.55 µM) and 6.25 µg/mL (≈ 19.4 µM), respectively.

`NNC(=O)c1cnc2ccccc2n1`: in series [1], the logP was 0.16. The figures for the MIC in series [2], in series [3] and in series [4] were over 128 µg/mL, 64 µg/mL (≈ 340 µM) and over 6.25 µg/mL, respectively.

As for `O=C(OCc1ccc([N+](=O)[O-])cc1)c1cnc2ccccc2n1`, the logP in series [1] was found to be 2.27. Further, the MIC in series [2] was over 128 µg/mL; in series [3], over 128 µg/mL; in series [4], over 6.25 µg/mL.

Turning to `O=C(OCc1ccccc1)c1cnccn1`, the logP in series [1] is 0.94. Further, the MIC in series [2] is over 128 µg/mL; in series [3], 16 µg/mL (≈ 74.7 µM); in series [4], over 6.25 µg/mL.

`CC(=O)OCc1ccc(OC(C)=O)cc1`: the logP in series [1] was 2.03. Moreover, the values for the MIC in series [2] and in series [3] were 128 µg/mL (≈ 615 µM) and 8 µg/mL (≈ 38.4 µM), respectively.

Regarding `O=C(OCc1ccc([N+](=O)[O-])cc1)c1ccccc1`, in series [1], the logP is 3.45. The MIC in series [4] was over 6.25 µg/mL.

For `CC(=O)Oc1ccc(COC(=O)c2cnccn2)cc1`, the logP in series [1] was 0.92. The results for the MIC in series [2], in series [3] and in series [4] were 16 µg/mL (≈ 58.8 µM), under 0.25 µg/mL and 6.25 µg/mL (≈ 23 µM), respectively.

As to `COC(=O)c1cnc2ccccc2n1`, the logP in series [1] was 0.84. The MIC in series [2] was over 128 µg/mL; in series [3], over 128 µg/mL; in series [4], over 6.25 µg/mL.

Take `O=C(O)c1cnccn1` [PYRAZINOIC ACID]: the MIC in series [2] was over 128 µg/mL; in series [3], 64 µg/mL (≈ 516 µM).

As for `CCCOC(=O)c1cnc2ccccc2n1`, in series [1], the logP worked out at 1.41. Also, the MIC worked out at 128 µg/mL (≈ 592 µM) in series [2], 64 µg/mL (≈ 296 µM) in series [3] and 6.25 µg/mL (≈ 28.9 µM) in series [4].

As for `NC(=O)c1cnc2ccccc2n1`, the logP in series [1] came out at 0.13. Moreover, the MIC in series [2] is over 128 µg/mL; in series [3], over 128 µg/mL; in series [4], over 6.25 µg/mL.

Take `CC(=O)Oc1ccc(COC(=O)c2ccccc2)cc1`: the logP in series [1] amounted to 3.38. In addition, the MIC was 128 µg/mL (≈ 474 µM) in series [2], 16 µg/mL (≈ 59.2 µM) in series [3] and over 6.25 µg/mL in series [4].

In the case of `CC(=O)OCc1ccc([N+](=O)[O-])cc1`, the logP in series [1] was determined as 2.02. Moreover, the MIC was over 128 µg/mL in series [2], over 128 µg/mL in series [3] and over 6.25 µg/mL in series [4].
